Measurements from the RNAGym collection of RNA variant scans (doi:10.1126/science.aae0568).
Variants at the floor of the assay were thinned out.

B1: tRNA (parent)
chain: GUUCCGUUGGCGUAAUGGUAACGCGUCUCCCUCCUAAGGAGAAGACUGCGGGUUCGAGUCCCGUACGGAACG

Variants of: B1
Experiment: yeast fitness relative to wild type (ratio to wild type); higher = fitter; tRNA-Arg(CCU), competitive growth, 37 C, YPD
Method in brief: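 The tRNA-Arg(CCU) gene variants were made by chemical synthesis with a 3% per-site mutation rate at 69 sites and inserted at the native genomic locus of Saccharomyces cerevisiae. After pooling, the strains were competed in YPD at 37°C for 24 hours in six parallel replicates. Gene amplicons from the start population and each end population were read by 100-nucleotide paired-end sequencing, and Darwinian fitness relative to wild type was taken from genotype frequency changes. Genotypes needed ≥ 100 starting reads, and estimates < 0.5 were set to 0.5.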

First: G44C U53C
Second: A43G G51A
The yeast fitness of the first is lower: 0.797 for the first, 0.853 for the second.

Compared with A45C G56A C62U, G44A G56C A57U is lower in yeast fitness: 0.711 for the first, 0.596 for the second.

First: A45G A57G
Second: A43U C61G C62U G68A A69C
The yeast fitness of the first is higher: 0.943 for the first, at most 0.5 for the second.

First: G44A U54A A70U
Second: A45G G63A G68A
The yeast fitness of the first is higher: 0.549 for the first, 0.536 for the second.

First: G44C U54C
Second: G44C U54A
The yeast fitness of the first is higher: 0.977 for the first, 0.667 for the second.

Compared with A43U G63C, A45C U64C is higher in yeast fitness: 0.589 for the first, 0.941 for the second.

A45C U53C C66U and A43U G48C C60G cannot be ordered by yeast fitness: at most 0.5 for the first, at most 0.5 for the second.

First: G44C C61A C62U C66U
Second: G44C U59A
The yeast fitness of the first is lower: at most 0.5 for the first, 0.581 for the second.

Compared with G44C U59C, A43G G50A G51A C62U is lower in yeast fitness: 0.791 for the first, at most 0.5 for the second.

Compared with G44A C46U G58C, A45C G51C U54C A57G is lower in yeast fitness: 1.08 for the first, at most 0.5 for the second.

First: A43U C60G C62U
Second: A43U C60G C62G
The yeast fitness of the first is higher: 0.839 for the first, at most 0.5 for the second.

First: A45C G51C A57G
Second: A43G G44C C66U
The yeast fitness of the first is lower: at most 0.5 for the first, 0.57 for the second.

Compared with A45C U47C, A45C U47A is lower in yeast fitness: 0.951 for the first, 0.934 for the second.

First: A43U A69G
Second: A43U A69C
The yeast fitness of the first is lower: 0.886 for the first, 0.986 for the second.

First: A43U C62A
Second: A43U A45U A57C C66U
The yeast fitness of the first is higher: 0.702 for the first, at most 0.5 for the second.

Going from A43U G56A to A43G G52C, the yeast fitness falls from 0.96 to 0.643.

First: A45C C46A C49G
Second: G44A C49U A69C
The yeast fitness of the first is lower: 0.722 for the first, 0.752 for the second.

First: G44U C49G
Second: G44C C66A
The yeast fitness of the first is lower: 0.654 for the first, 0.688 for the second.

Compared with G44A U47G C49G U54G, G44A U64C is higher in yeast fitness: at most 0.5 for the first, 0.935 for the second.

Going from A43U C61G C62A to G44A C66U, the yeast fitness rises from 0.581 to 0.86.

First: A45C C46U G67C
Second: A45G G56C
The yeast fitness of the first is lower: 0.584 for the first, 0.604 for the second.

Going from A45G G68A to G44C C62G G68A, the yeast fitness falls from 0.973 to at most 0.5.

First: G44C U64C
Second: G44C U64G
The yeast fitness of the first is higher: 0.858 for the first, 0.653 for the second.

First: G44A U54C C61U A69C
Second: A45C U54C
The yeast fitness of the first is lower: 0.627 for the first, 0.69 for the second.

First: G44C A45G A70G
Second: G44C A57G
The yeast fitness of the first is lower: 0.695 for the first, 0.895 for the second.

Going from G44C A57C to G44C C46A G56C, the yeast fitness falls from 0.568 to 0.543.

Going from A43U C66U to A45C G58C A69C, the yeast fitness falls from 0.829 to 0.651.

A43U G50C C60A and A45G G58C G67U G68C cannot be ordered by yeast fitness: at most 0.5 for the first, at most 0.5 for the second.

First: A45G C62U
Second: G44U C55G
The yeast fitness of the first is higher: 0.968 for the first, at most 0.5 for the second.

First: A43G G67U
Second: A43G G67A
The yeast fitness of the first is lower: 0.85 for the first, 0.864 for the second.

Compared with G44C G50A G67C, G44A C55A A69C is lower in yeast fitness: 0.604 for the first, at most 0.5 for the second.

First: G44C G50C A57G A69U
Second: A43U C49G
The yeast fitness of the first is lower: at most 0.5 for the first, 0.727 for the second.

Going from A45G A65C to A45G A65U, the yeast fitness rises from 0.868 to 0.911.

First: A45C C66A
Second: A45C C66U
The yeast fitness of the first is lower: 0.665 for the first, 0.786 for the second.

Compared with A43U A65C, A43U A65U is lower in yeast fitness: 0.952 for the first, 0.883 for the second.

Compared with A43G G68C, G44A A57C is lower in yeast fitness: 0.712 for the first, 0.654 for the second.

First: A45C C55U G68C
Second: G44A G50A
The yeast fitness of the first is lower: 0.626 for the first, 0.891 for the second.

First: G44A G50C
Second: G44A C55G G63C
The yeast fitness of the first is higher: 0.623 for the first, at most 0.5 for the second.

First: G44A A65G
Second: A45C G51A
The yeast fitness of the first is higher: 1 for the first, 0.919 for the second.

Compared with A45G C66U, A43U C55A C66U is lower in yeast fitness: 0.952 for the first, 0.6 for the second.

Compared with A43G G51A C55G C60U, A43U A45C is higher in yeast fitness: at most 0.5 for the first, 0.837 for the second.

Going from A43G G56C to A45G U47A, the yeast fitness rises from 0.766 to 0.91.

First: G44C A65C
Second: G44C A65G
The yeast fitness of the first is lower: 0.742 for the first, 1.06 for the second.

First: A45C G52A
Second: A43U U54A A57C
The yeast fitness of the first is higher: 0.731 for the first, 0.533 for the second.

First: A43U A65C G68U
Second: A45G C55U
The yeast fitness of the first is lower: 0.527 for the first, 0.704 for the second.

First: A45G C55G
Second: A45U A65G G67U A69G
The yeast fitness of the first is higher: 0.562 for the first, at most 0.5 for the second.

First: A43U G67A A69U
Second: G44A C46G G50C U53A
The yeast fitness of the first is higher: 0.548 for the first, at most 0.5 for the second.

Going from A45G C61A A70G to A45G G50C, the yeast fitness rises from 0.55 to 0.637.

Compared with G44A C46U A70C, A43U C46A A65C A70U is lower in yeast fitness: 0.809 for the first, at most 0.5 for the second.

G44C C46G C55U G63A and G44A C60G U64C cannot be ordered by yeast fitness: at most 0.5 for the first, at most 0.5 for the second.

Compared with A43G U64G C66U, G44C C46A is higher in yeast fitness: 0.544 for the first, 1.01 for the second.

First: G44C C62A
Second: G44C C62G
The yeast fitness of the first is higher: 0.738 for the first, 0.644 for the second.

First: A45C G56C U64C
Second: G44U A45C G50C
The yeast fitness of the first is higher: 0.555 for the first, at most 0.5 for the second.

A45G G56A U59A and A43U U47C C55A A65U A70G cannot be ordered by yeast fitness: at most 0.5 for the first, at most 0.5 for the second.

Compared with A45C G50A A65C, G44C G48A G51A is higher in yeast fitness: 0.634 for the first, 0.985 for the second.

Compared with A43U G56A G63A, A45C C49A U54C is lower in yeast fitness: 0.773 for the first, at most 0.5 for the second.

First: A43G G50A G51A
Second: A45G G58A G63A
The yeast fitness of the first is lower: at most 0.5 for the first, 0.727 for the second.

Compared with G44A C62G, G44A C62U is higher in yeast fitness: 0.668 for the first, 0.874 for the second.

Going from G44A G67A A70G to A43G C66U G68A, the yeast fitness falls from 0.688 to 0.585.

First: A43U C55A G68C A69U
Second: A43U U47C
The yeast fitness of the first is lower: at most 0.5 for the first, 0.899 for the second.

Compared with A43G C66A, A45G C60A is lower in yeast fitness: 0.791 for the first, 0.632 for the second.

Compared with G44C C55G A65G, A45G G48A is higher in yeast fitness: 0.555 for the first, 1.1 for the second.

Going from G44C G68U to G44C G68C, the yeast fitness rises from 0.661 to 0.81.

Going from A43U C46A G48C to A45C C60U, the yeast fitness rises from 0.631 to 0.752.

Going from G44A G48A to A43U G50A G68A, the yeast fitness falls from 0.96 to at most 0.5.

Going from A43U C55U C66U to A45C C46U C55U C62U, the yeast fitness falls from 0.619 to at most 0.5.

First: A45C G58U
Second: A43U U47G U53G
The yeast fitness of the first is higher: 0.675 for the first, 0.519 for the second.

Compared with A45G U53G, A43U C49U C62U is higher in yeast fitness: 0.586 for the first, 0.79 for the second.

Going from A43U U64G G67A to A45U C46A C60G, the yeast fitness rises from at most 0.5 to 0.521.

Going from A43G U47G C55G to G44A G67C, the yeast fitness rises from 0.636 to 0.71.

First: G44A G67A
Second: A43U G48C C60G G63A
The yeast fitness of the first is higher: 0.887 for the first, at most 0.5 for the second.

Compared with A43G G50A, A45U A57G G67A is lower in yeast fitness: 0.864 for the first, 0.598 for the second.

Compared with A43U C60G U64A, A43U G48A G56C A57U is higher in yeast fitness: 0.679 for the first, 0.693 for the second.

Compared with G44C C46G A57C, A45C A65G is higher in yeast fitness: at most 0.5 for the first, 0.993 for the second.

Going from A45C A65U to A43U U59A C61A, the yeast fitness falls from 0.833 to 0.629.

Going from G44C G52A C62G A69G to A45C A57C G68C, the yeast fitness rises from at most 0.5 to 0.517.

First: G44C A45G G56A
Second: G44C C46A A69U
The yeast fitness of the first is higher: 1.01 for the first, 0.726 for the second.

Going from A43G G44A C46A G67A to G44A G52C, the yeast fitness falls from 0.59 to 0.504.

First: G44A G52A
Second: A43U G48C
The yeast fitness of the first is lower: 0.827 for the first, 0.922 for the second.

Going from A45U A65G to A45U A65U, the yeast fitness rises from 0.947 to 0.959.

Compared with A45C C55U G56A, G44A G56A is higher in yeast fitness: 0.539 for the first, 1.05 for the second.

Compared with G44A A45C U53A C55A U59C C62U, A43U C60A C62U is higher in yeast fitness: at most 0.5 for the first, 0.65 for the second.

Compared with A45C C55U G67C, A45C A57G A70C is higher in yeast fitness: at most 0.5 for the first, 0.764 for the second.

Variant G44U A45U G63C has a yeast fitness of at most 0.5.
